Data: ChEMBL document CHEMBL1137700, “New transition metal ion complexes with benzimidazole-5-carboxylic acid hydrazides with antitumor activity” (Eur J Med Chem, 2009)

Experiments:
MCF7 = assay: Cytotoxicity against human MCF7 cells after 72 hrs by Alamar Blue assay; type: functional, cell-based; settings: MCF7, 72 h
In short: (§1)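 Cells seeded and grown at 37 °C under 5% CO2 for 24 h, then compounds in DMSO added in duplicate wells. Exposure 72 h at 37 °C, then media replaced with fresh media plus AlamarBlue and fluorescence read. Growth was computed from mean fluorescence at time zero, after 72 h with test substance, and after 72 h with vehicle control. IC50 derived.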

A549 = assay: Cytotoxicity against human A549 cells after 72 hrs by Alamar Blue assay; type: functional, cell-based; settings: A549, 72 h; in short: as §1

Structure (SMILES)	IC50 (MCF7)	IC50 (A549)
CC(C)=NNC(=O)c1cc2nc(C)[nH]c2cc1[N+](=O)[O-]	> 100 µM	> 100 µM
CC(C)=NNC(=O)c1ccc2[nH]c(C)nc2c1	> 100 µM	> 100 µM
Cc1nc2cc(C(=O)O)ccc2[nH]1	> 100 µM	> 100 µM
Cc1nc2cc(C(=O)N/N=C\c3ccc(C)o3)c([N+](=O)[O-])cc2[nH]1	> 100 µM	> 100 µM
CCN1CCN(C(=O)N[C@@H](C(=O)N[C@@H]2C(=O)N3C(C(=O)O)=C(CSc4nnnn4C)CS[C@H]23)c2ccc(O)cc2)C(=O)C1=O [CEFOPERAZONE]	> 100 µM	> 100 µM
CCOC(=O)c1ccc2[nH]c(C)nc2c1	62 µM	> 100 µM
Cc1nc2cc(C(=O)N/N=C\c3ccccn3)c([N+](=O)[O-])cc2[nH]1	> 100 µM	> 100 µM
CCOC(=O)c1cc2nc(C)[nH]c2cc1[N+](=O)[O-]	> 100 µM	> 100 µM
CO[C@@]12[C@H](COC(N)=O)C3=C(C(=O)C(C)=C(N)C3=O)N1C[C@@H]1N[C@@H]12 [MITOMYCIN]	0.2 µM	0.4 µM
COC(=O)c1cccc2oc(-c3cccc4oc(-c5ccccc5O)nc34)nc12	1.4 µM	2 µM
Cc1nc2cc(C(=O)NN)c([N+](=O)[O-])cc2[nH]1	> 100 µM	> 100 µM
Cc1ccc(/C=N\NC(=O)c2cc3nc(C)[nH]c3cc2[N+](=O)[O-])cc1	3 µM	73 µM
Cc1nc2cc(C(=O)N/N=C\c3ccco3)c([N+](=O)[O-])cc2[nH]1	81 µM	> 100 µM
Cc1nc2cc(C(=O)N/N=C\c3c[nH]c4ccccc34)c([N+](=O)[O-])cc2[nH]1	> 100 µM	> 100 µM
